Published values from different studies.
Each line is one published result; the experiments were not run side by side.
DDR2: Discoidin domain-containing receptor 2 (DDR2, Homo sapiens, UniProt Q16832)
SLC6A3: Sodium-dependent dopamine transporter (SLC6A3, Homo sapiens, UniProt Q01959)
PTPN22: Tyrosine-protein phosphatase non-receptor type 22 (PTPN22, Homo sapiens, UniProt Q9Y2R2)
CHEK1: Serine/threonine-protein kinase Chk1 (CHEK1, Homo sapiens, UniProt O14757)
PRMT1: Protein arginine N-methyltransferase 1 (PRMT1, Homo sapiens, UniProt Q99873)
HDAC5: Histone deacetylase 5 (HDAC5, Homo sapiens, UniProt Q9UQL6)

The IC50 of `O=C1NC(=O)C(Cc2ccc3cc(OCc4ccccc4F)ccc3c2)S1` (stereo not drawn) is reported as 5000 nM (Pantothenate kinase 3 (PANK3, Homo sapiens, UniProt Q9H999); enzyme activity; inhibitor; radiometric).
`Cc1ccc(NC(=O)c2ccc(C)c(C(F)(F)F)c2)cc1C#Cc1nn(C2CCC(O)CC2)c2ncnc(N)c12` (stereo not drawn) gave an IC50 of 65 nM (DDR2; enzyme activity; inhibitor; radiometric).
The IC50 of `COc1ccc(-c2nsc(NC(=O)[C@@H]3C[C@H]3C)c2C)cc1` is reported as 118 nM (Metabotropic glutamate receptor 5 (GRM5, Homo sapiens, UniProt P41594); calcium signal; antagonist).
`COc1ccc(S(=O)(=O)ON=C2C=C(C)C(=O)C(C)=C2)cc1` gave an IC50 of 33900 nM (Histone acetyltransferase KAT2A (KAT2A, Homo sapiens, UniProt Q92830); enzyme activity; inhibitor; radiometric).
`CSc1ccc(/C=C2/C(C)=C(CC(=O)O)c3cc(F)ccc32)cc1` gave an IC50 of greater than 100000 nM (cAMP and cAMP-inhibited cGMP 3',5'-cyclic phosphodiesterase 10A (PDE10A, Homo sapiens, UniProt Q9Y233); enzyme activity; inhibitor).
`COc1cc(O)c(C(CC(=O)Nc2ccc(C)cc2)c2ccc3c(c2)OCO3)c(OC)c1` (stereo not drawn) has an IC50 of greater than 50000 nM (Nuclear receptor ROR-gamma (Mus musculus, UniProt P51450); reporter gene).
With `Clc1ccc(C(c2ccccc2)c2nnnn2CCCCN2CCN(CC=Cc3ccccc3)CC2)cc1` (stereo not drawn) the IC50 was 412 nM (SLC6A3; transporter uptake; inhibitor).
The IC50 of `CCN(CC)C(=O)c1cnn2c(-c3cccc(C(F)(F)F)c3)ccnc12` is reported as greater than 20000 nM (Toll-like receptor 8 (TLR8, Homo sapiens, UniProt Q9NR97); reporter gene).
`Clc1ccc(C(c2ccccc2)c2nnnn2CCCCN2CCC(Cc3ccc(Cl)c(Cl)c3)CC2)cc1` (stereo not drawn) gave an IC50 of 550 nM (SLC6A3; transporter uptake; inhibitor).
With `O=C(O)C1=CCCN(CCON=C(c2ccccc2)c2ccccc2)C1` the IC50 was 390 nM (Sodium- and chloride-dependent GABA transporter 1 (Slc6a1, Rattus norvegicus, UniProt P23978); ligand displacement; radioligand).
For `Fc1ccc(C(c2ccc(F)cc2)c2nnnn2CCCCN2CCC(Cc3ccc(Cl)c(Cl)c3)CC2)cc1`, the IC50 was 608 nM (SLC6A3; transporter uptake; inhibitor).
For `Cc1cnc(-c2ccc(-c3ccc(NC(=O)Nc4c(F)cc(F)cc4F)cc3F)c3c2C(=O)NC3)[nH]1`, the IC50 was 1 nM (DDR2; enzyme activity; inhibitor).
`S=C(SSC(=S)N1CCOCC1)N1CCOCC1` gave an IC50 of 23000 nM (PTPN22; enzyme activity; inhibitor; fluorescence; pH 6.5).
`COC(=O)C1CCCN1C(=O)c1ccc2c(c1)NC(=O)c1ccc(-c3ccc(O)c(OC)c3)cc1N2` (stereo not drawn) has an IC50 of 128 nM (CHEK1; enzyme activity; inhibitor).
`CC(C)C1=CC[C@H]2C(=C1)CC[C@@H]1[C@]2(C)CCC[C@@]1(C)C(=O)O` has an IC50 of greater than 20000 nM (ATP-citrate synthase (ACLY, Homo sapiens, UniProt P53396); enzyme activity; inhibitor).
For `COC(=O)Cc1ccc2c(c1)NC(=O)c1cc(C)c(-c3cccc(NC(C)=O)c3)cc1N2`, the IC50 was greater than 10000 nM (CHEK1; enzyme activity; inhibitor).
For `CCN(CC)C(=S)SSC(=S)N(CC)CC`, the IC50 was 47000 nM (PTPN22; enzyme activity; inhibitor; fluorescence; pH 6.5).
For `COC(=O)Cc1ccc2c(c1)NC(=O)c1cc(C)c(-c3ccc([N+](=O)[O-])c(OC)c3)cc1N2`, the IC50 was 49.4 nM (CHEK1; enzyme activity; inhibitor).
`Fc1ccc(C(c2ccc(F)cc2)c2nnnn2CCCCN2CCC(Cc3ccccc3)CC2)cc1` has an IC50 of 57.9 nM (SLC6A3; transporter uptake; inhibitor).
With `COC(=O)Cc1ccc2c(c1)NC(=O)c1ccc(-c3cccc4ccccc34)cc1N2` the IC50 was greater than 10000 nM (CHEK1; enzyme activity; inhibitor).
`CCn1ncc2c1-c1cnc(N)c(c1)O[C@H](C)c1cc(F)ccc1-c1nn(C)nc1C2` has an IC50 of 77 nM (Activated CDC42 kinase 1 (TNK2, Homo sapiens, UniProt Q07912); enzyme activity; inhibitor; radiometric).
`N=C(NCCCSC[C@H]1O[C@@H](n2cnc3c(NCCCc4ccccc4)ncnc32)[C@H](O)[C@@H]1O)NC1CC1` has an IC50 of 1180 nM (PRMT1; enzyme activity; inhibitor; fluorescence).
The IC50 of `Cc1ccc(C(=O)Nc2ccc(Oc3cc4cnn(C)c4cc3-c3cn[nH]c3)c(F)c2)c(=O)n1-c1ccc(F)cc1` is reported as 41 nM (DDR2; enzyme activity; inhibitor; radiometric).
For `COc1cc(NC(=O)CCCCCCC(=O)O)c(Cl)cc1NC(=O)Nc1cnc(C#N)cn1`, the IC50 was 57.9 nM (CHEK1; enzyme activity; inhibitor).
For `Clc1ccc(C(c2ccccc2)c2nnnn2CCCN2CCC(Cc3ccccc3)CC2)cc1` (stereo not drawn), the IC50 was 226 nM (SLC6A3; transporter uptake; inhibitor).
The IC50 of `C/C(=N\O)c1ccc(-c2ccc(O)c(Cl)c2)c(Cl)c1O` is reported as 7000 nM (Solute carrier family 2, facilitated glucose transporter member 1 (SLC2A1, Homo sapiens, UniProt P11166); transporter uptake; inhibitor; radiometric).
`Nc1ccc(-c2ccncc2)cc1NC(=O)N1CCCC1` has an IC50 of greater than 33300 nM (HDAC5; enzyme activity; inhibitor).
The IC50 of `COc1cc(-c2ccc3c(c2)Nc2ncccc2NC3=O)ccc1[N+](=O)[O-]` is reported as greater than 10000 nM (CHEK1; enzyme activity; inhibitor).
`CCCC[C@H](NC(=O)C1CN(C)C1)c1ncc(-c2cc3ccccc3nc2OC)[nH]1` has an IC50 of greater than 30000 nM (HDAC5; enzyme activity; inhibitor).
With `O=c1cc(-c2ccc(-c3[nH]nc4c3Cc3cc(O)ccc3-4)cc2)cc[nH]1` the IC50 was 1250 nM (CHEK1; enzyme activity; inhibitor).
`OC[C@H]1O[C@@H](n2cnc3c(NCCCc4ccccc4)ncnc32)[C@H](O)[C@@H]1O` has an IC50 of greater than 100000 nM (PRMT1; enzyme activity; inhibitor; fluorescence).
`COC(=O)Cc1ccc2c(c1)NC(=O)c1ccc(-c3cn(C)cn3)cc1N2` has an IC50 of 7810 nM (CHEK1; enzyme activity; inhibitor).
For `Nc1ncnc2c1ncn2[C@@H]1O[C@H](CN(CC[C@H](N)C(=O)O)Cc2ccc3ccccc3c2)[C@@H](O)[C@H]1O`, the IC50 was greater than 50000 nM (PRMT1; enzyme activity; inhibitor).
